ChEMBL document CHEMBL1152550, “Synthesis and structure-activity relationships of N-aryl(indol-3-yl)glyoxamides as antitumor agents” (Bioorg Med Chem, 2009)

Columns and labels:
Assay type in all cases: functional, cell-based
[1] = Cytotoxicity against human KB/HeLa cells after 48 hrs by XTT assay
L1210 = experiment: Cytotoxicity against mouse L1210 cells after 48 hrs by XTT assay; details: L1210, 48 h
SK-OV-3 = experiment: Cytotoxicity against human SKOV3 cells after 48 hrs by XTT assay; details: SK-OV-3, 48 h
[2] = Cell cycle arrest in human KB/HeLa cells assessed as accumulation in G2/M phase by cytometric analysis
Summary of the method: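 HeLa/KB cells; nuclei isolated with detergent lysis, trypsin, RNA digestion and spermine chromatin stabilisation, then stained stoichiometrically with propidium iodide. Read by flow cytometry with doublet discrimination, FL2 detector collecting 564–606 nm emission; DNA histograms analysed for cell cycle phase distribution across a concentration series (dose–response).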

SMILES | IC50 [1] [µM] | IC50 (L1210) [µM] | IC50 (SK-OV-3) [µM] | Activity [2]
COc1cc(NC(=O)C(=O)c2cn(Cc3ccc(F)cc3)c3ccccc23)cc(OC)c1OC | 0.378 | 0.378 | 3.78 | 
O=C(Nc1ccccn1)C(=O)c1cn(Cc2ccc(F)cc2)c2ccccc12 | > 10 | 8.3 | > 10 | 
O=C(Nc1ccncc1)C(=O)c1cn(Cc2ccc(Cl)cc2)c2ccccc12 [INDIBULIN] | 0.044 | 0.044 | 0.077 | Dose-dependent effect
CCOC(=O)c1ccc(NC(=O)C(=O)c2cn(Cc3ccc(F)cc3)c3ccccc23)cc1 | 3.94 | 3.94 | 3.94 | 
O=C(Nc1ccc(F)cc1)C(=O)c1cn(Cc2ccc(F)cc2)c2ccccc12 | 7.94 | 4.48 | > 10 | 
N#Cc1ccc(NC(=O)C(=O)c2cn(Cc3ccc(F)cc3)c3ccccc23)cc1 | > 10 | > 10 | > 10 | 
O=C(Nc1ccncc1)C(=O)c1cn(Cc2ccc(F)cc2)c2ccccc12 | 0.054 | 0.455 | 0.455 | Dose-dependent effect
O=C(C(=O)N1CCN(c2ccncc2)CC1)c1cn(Cc2ccc(F)cc2)c2ccccc12 | > 10 | 3.96 | > 10 | 
O=C(Nc1ccc([N+](=O)[O-])cc1)C(=O)c1cn(Cc2ccc(F)cc2)c2ccccc12 | > 10 | > 10 | > 10 | 
O=C(Nc1cccnc1)C(=O)c1cn(Cc2ccc(F)cc2)c2ccccc12 | 4.69 | 4.69 | 4.69 | 
O=C(Nc1ccc(Br)cc1)C(=O)c1cn(Cc2ccc(F)cc2)c2ccccc12 | 3.88 | 3.88 | 3.88 | 
